Measurements taken from ChEMBL document CHEMBL5303300, “EUbOPEN Chemogenomics Library - Multiplex” (2023).
Values joined by “and” are separate entries in the source; they are usually repeats but may differ in a detail not shown here. Equal values may be shown once.

Key:
Assay type in all cases: toxicity, cell-based
Fibroblast = experiment: Multiplex assay against human fibroblast; conditions: number of replicates 2
Method in brief: (§1)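 Phenotypes for tubulin, mitochondrial mass and membrane permeability are expressed as per cents of healthy-nucleus cells. Cells were stained live at seeding with Hoechst33342, BioTracker Green Microtubule Cytoskeleton Dye, MitoTracker Red and Annexin V Alexa Fluor 680, then imaged after compound addition on a CQ1 microscope at 37°C and 5% CO2. Machine-learning gating in CellPathfinder separated Hoechst high-intensity objects from normal cells, divided normal cells by nuclear state (healthy, pyknosed, fragmented) and divided pyknosed cells into mitotic or apoptotic.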

HEK-293T = experiment: Multiplex assay against HEK293T; conditions: human, number of replicates 2; method in brief: as §1
U2OS = experiment: Multiplex assay against U2OS; conditions: human, number of replicates 2; method in brief: as §1
[1] = 12 h, 1 µM, compound concentration 1 uM
[2] = 12 h, 10 µM, compound concentration 10 uM
[3] = 24 h, 1 µM, compound concentration 1 uM
[4] = 24 h, 10 µM, compound concentration 10 uM
[5] = 48 h, 1 µM, compound concentration 1 uM
[6] = 48 h, 10 µM, compound concentration 10 uM

## Br.Cc1cccc(C2CN(C)CCc3c2cc(O)c(O)c3Cl)c1 (stereo not given)
Fibroblast; [1]
  Population Apoptotic (%): 50% and 47%
  Population Fragmented Nuclei (%): 10% and 13%
  Population Healthy Nuclei (%): 79%
  Population Hoechst High Intensity Objects (%): 0%
  Population Membrane Permeable-Phenotype (%): 1% and 4%
  Population Mitochondria Different-Phenotype (%): 0% and 1%
  Population Mitotic Cells (%): 50% and 52%
  Population Normal (%): 100%
  Population Pyknosed Nuclei (%): 10% and 6%
  Population Tubulin-Different-Phenotype (%): 9% and 5%
  Total Cell Count: 210 and 248
Fibroblast; [2]
  Population Apoptotic (%): 68% and 66%
  Population Fragmented Nuclei (%): 11% and 13%
  Population Healthy Nuclei (%): 77% and 78%
  Population Hoechst High Intensity Objects (%): 0%
  Population Membrane Permeable-Phenotype (%): 2%
  Population Mitochondria Different-Phenotype (%): 1% and 5%
  Population Mitotic Cells (%): 31% and 33%
  Population Normal (%): 99% and 100%
  Population Pyknosed Nuclei (%): 11% and 8%
  Population Tubulin-Different-Phenotype (%): 10% and 11%
  Total Cell Count: 167 and 173
Fibroblast; [3]
  Population Apoptotic (%): 57% and 53%
  Population Fragmented Nuclei (%): 10% and 14%
  Population Healthy Nuclei (%): 82% and 80%
  Population Hoechst High Intensity Objects (%): 0%
  Population Membrane Permeable-Phenotype (%): 1%
  Population Mitochondria Different-Phenotype (%): 0% and 1%
  Population Mitotic Cells (%): 42% and 46%
  Population Normal (%): 99% and 100%
  Population Pyknosed Nuclei (%): 6% and 5%
  Population Tubulin-Different-Phenotype (%): 8% and 3%
  Total Cell Count: 205 and 242
Fibroblast; [4]
  Population Apoptotic (%): 50% and 70%
  Population Fragmented Nuclei (%): 10% and 15%
  Population Healthy Nuclei (%): 79% and 78%
  Population Hoechst High Intensity Objects (%): 0%
  Population Membrane Permeable-Phenotype (%): 3% and 0%
  Population Mitochondria Different-Phenotype (%): 0%
  Population Mitotic Cells (%): 50% and 30%
  Population Normal (%): 100%
  Population Pyknosed Nuclei (%): 9% and 5%
  Population Tubulin-Different-Phenotype (%): 8% and 7%
  Total Cell Count: 165 and 174
Fibroblast; [5]
  Population Apoptotic (%): 50% and 62%
  Population Fragmented Nuclei (%): 13%
  Population Healthy Nuclei (%): 80% and 83%
  Population Hoechst High Intensity Objects (%): 0%
  Population Membrane Permeable-Phenotype (%): 1% and 2%
  Population Mitochondria Different-Phenotype (%): 1% and 0%
  Population Mitotic Cells (%): 50% and 37%
  Population Normal (%): 99% and 100%
  Population Pyknosed Nuclei (%): 5% and 3%
  Population Tubulin-Different-Phenotype (%): 4% and 1%
  Total Cell Count: 211 and 238
Fibroblast; [6]
  Population Apoptotic (%): 44% and 100%
  Population Fragmented Nuclei (%): 12% and 15%
  Population Healthy Nuclei (%): 82%
  Population Hoechst High Intensity Objects (%): 0%
  Population Membrane Permeable-Phenotype (%): 2% and 0%
  Population Mitochondria Different-Phenotype (%): 0%
  Population Normal (%): 100%
  Population Pyknosed Nuclei (%): 5% and 1%
  Population Tubulin-Different-Phenotype (%): 3% and 4%
  Total Cell Count: 178 and 170
HEK-293T; [1]
  Population Apoptotic (%): 15% and 42%
  Population Fragmented Nuclei (%): 4% and 3%
  Population Healthy Nuclei (%): 87% and 86%
  Population Hoechst High Intensity Objects (%): 9% and 4%
  Population Membrane Permeable-Phenotype (%): 3% and 2%
  Population Mitochondria Different-Phenotype (%): 11% and 15%
  Population Mitotic Cells (%): 84% and 57%
  Population Normal (%): 90% and 95%
  Population Pyknosed Nuclei (%): 8% and 10%
  Population Tubulin-Different-Phenotype (%): 50%
  Total Cell Count: 707 and 682
HEK-293T; [2]
  Population Apoptotic (%): 52% and 53%
  Population Fragmented Nuclei (%): 3% and 4%
  Population Healthy Nuclei (%): 88% and 81%
  Population Hoechst High Intensity Objects (%): 8% and 7%
  Population Membrane Permeable-Phenotype (%): 1% and 2%
  Population Mitochondria Different-Phenotype (%): 27% and 22%
  Population Mitotic Cells (%): 47% and 46%
  Population Normal (%): 91% and 92%
  Population Pyknosed Nuclei (%): 7% and 14%
  Population Tubulin-Different-Phenotype (%): 63% and 57%
  Total Cell Count: 523 and 513
HEK-293T; [3]
  Population Apoptotic (%): 36% and 32%
  Population Fragmented Nuclei (%): 5%
  Population Healthy Nuclei (%): 89%
  Population Hoechst High Intensity Objects (%): 7% and 8%
  Population Membrane Permeable-Phenotype (%): 3% and 1%
  Population Mitochondria Different-Phenotype (%): 3% and 5%
  Population Mitotic Cells (%): 63% and 68%
  Population Normal (%): 92% and 91%
  Population Pyknosed Nuclei (%): 4% and 5%
  Population Tubulin-Different-Phenotype (%): 28% and 35%
  Total Cell Count: 1088 and 1072
HEK-293T; [4]
  Population Apoptotic (%): 26% and 51%
  Population Fragmented Nuclei (%): 7% and 5%
  Population Healthy Nuclei (%): 87% and 89%
  Population Hoechst High Intensity Objects (%): 7%
  Population Membrane Permeable-Phenotype (%): 2% and 3%
  Population Mitochondria Different-Phenotype (%): 11% and 10%
  Population Mitotic Cells (%): 73% and 48%
  Population Normal (%): 92%
  Population Pyknosed Nuclei (%): 4% and 5%
  Population Tubulin-Different-Phenotype (%): 53% and 49%
  Total Cell Count: 768 and 746
HEK-293T; [5]
  Population Apoptotic (%): 7% and 15%
  Population Fragmented Nuclei (%): 16% and 12%
  Population Healthy Nuclei (%): 80% and 84%
  Population Hoechst High Intensity Objects (%): 12% and 10%
  Population Membrane Permeable-Phenotype (%): 6% and 4%
  Population Mitochondria Different-Phenotype (%): 0% and 1%
  Population Mitotic Cells (%): 92% and 84%
  Population Normal (%): 87% and 89%
  Population Pyknosed Nuclei (%): 2% and 3%
  Population Tubulin-Different-Phenotype (%): 15% and 19%
  Total Cell Count: 2930 and 2368
HEK-293T; [6]
  Population Apoptotic (%): 10% and 21%
  Population Fragmented Nuclei (%): 12%
  Population Healthy Nuclei (%): 84%
  Population Hoechst High Intensity Objects (%): 11%
  Population Membrane Permeable-Phenotype (%): 9% and 6%
  Population Mitochondria Different-Phenotype (%): 0% and 1%
  Population Mitotic Cells (%): 89% and 78%
  Population Normal (%): 88%
  Population Pyknosed Nuclei (%): 2%
  Population Tubulin-Different-Phenotype (%): 22% and 26%
  Total Cell Count: 1797 and 1636
U2OS; [1]
  Population Apoptotic (%): 80% and 65%
  Population Healthy Nuclei (%): 61% and 87%
  Population Hoechst High Intensity Objects (%): 0%
  Population Membrane Permeable-Phenotype (%): 0%
  Population Mitochondria Different-Phenotype (%): 0%
  Population Mitotic Cells (%): 20% and 35%
  Population Normal (%): 100%
  Population Pyknosed Nuclei (%): 10% and 7%
  Population Tubulin-Different-Phenotype (%): 51% and 83%
U2OS; [2]
  Population Fragmented Nuclei (%): 4% and 14%
  Population Healthy Nuclei (%): 88% and 80%
  Population Hoechst High Intensity Objects (%): 0%
  Population Membrane Permeable-Phenotype (%): 1% and 0%
  Population Mitochondria Different-Phenotype (%): 1% and 0%
  Population Mitotic Cells (%): 41% and 100%
  Population Normal (%): 100%
  Population Pyknosed Nuclei (%): 7% and 4%
  Population Tubulin-Different-Phenotype (%): 88% and 35%
U2OS; [3]
  Population Apoptotic (%): 56% and 50%
  Population Healthy Nuclei (%): 91% and 73%
  Population Hoechst High Intensity Objects (%): 0%
  Population Membrane Permeable-Phenotype (%): 0% and 3%
  Population Mitochondria Different-Phenotype (%): 0%
  Population Mitotic Cells (%): 43% and 50%
  Population Normal (%): 100%
  Population Pyknosed Nuclei (%): 6% and 13%
  Population Tubulin-Different-Phenotype (%): 85% and 48%
U2OS; [4]
  Population Apoptotic (%): 58% and 50%
  Population Healthy Nuclei (%): 89% and 62%
  Population Hoechst High Intensity Objects (%): 0%
  Population Membrane Permeable-Phenotype (%): 0% and 10%
  Population Mitochondria Different-Phenotype (%): 1% and 0%
  Population Mitotic Cells (%): 41% and 50%
  Population Normal (%): 100%
  Population Pyknosed Nuclei (%): 8% and 12%
  Population Tubulin-Different-Phenotype (%): 83% and 40%
U2OS; [5]
  Population Apoptotic (%): 42% and 46%
  Population Healthy Nuclei (%): 72% and 90%
  Population Hoechst High Intensity Objects (%): 0%
  Population Membrane Permeable-Phenotype (%): 2% and 0%
  Population Mitochondria Different-Phenotype (%): 0%
  Population Mitotic Cells (%): 57% and 53%
  Population Normal (%): 100%
  Population Pyknosed Nuclei (%): 11% and 5%
  Population Tubulin-Different-Phenotype (%): 60% and 91%
U2OS; [6]
  Population Apoptotic (%): 50% and 67%
  Population Healthy Nuclei (%): 73% and 91%
  Population Hoechst High Intensity Objects (%): 0%
  Population Membrane Permeable-Phenotype (%): 4% and 0%
  Population Mitochondria Different-Phenotype (%): 4% and 0%
  Population Mitotic Cells (%): 50% and 32%
  Population Normal (%): 100%
  Population Pyknosed Nuclei (%): 13% and 6%
  Population Tubulin-Different-Phenotype (%): 63% and 88%
